Experimental findings from paper PMC11328607 (Journal of Enzyme Inhibition and Medicinal Chemistry, 2024) are described below.

Values joined by “and” are separate entries in the source; they are usually repeats but may differ in a detail not shown here. Equal values may be shown once. Read-outs that look alike come from different tables or passages of the source. Bounds are passed on as bounds.

For series [1], the system named is human NSCLC A549 cells. Put plainly: MTT cytotoxicity assay on NSCLC cells. The class given is cell-based. Particulars: for IC50: Mean ± SD, n = 3; for fold more potent than cisplatin: A549 IC50 relative to cisplatin; for SI (ratio of IC50 for healthy and cancer cells): Wi-38 IC50 / A549 IC50. The method, boiled down: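 Human A549 and Wi-38 fibroblasts (ATCC) grown in DMEM with 10% FBS at 37 °C, 5% CO2. Wi-38 seeded at 5 x10^3 cells/well and given 24 h to attach; A549 run by the same MTT method. […] MTT 5 mg/ml added for 3 h at 37 °C, formazan dissolved in DMSO, A570 read. IC50 derived; SI = Wi-38 IC50/A549 IC50. Mean ± SD, n = 3.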

Series [2] concerns normal human lung fibroblasts (Wi-38). The series is described as follows: MTT cytotoxicity assay on normal lung fibroblasts. The class given is cell-based. Particulars: for IC50: read-out: Wi-38 IC50.
Series [3] deals with CaV3.2 (T-type) calcium channels (Homo sapiens, UniProt O95180). Put plainly: Whole cell patch-clamp T-type calcium channel block. The class given is cell-based. The conditions noted are these: HEK-tsA201, read-out: Block of CaV3.2 (T-type) currents, percentage of inhibition, 10 μM; HEK tsA-201 cells; n = 3. An outline of the steps:
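Human embryonic kidney tsA-201 (293T) cells transiently transfected to express CaV3.2 T-type channels, then recorded by whole-cell patch clamp. Each test compound applied at 10 µM and block of T-type calcium current measured.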

The nature of series [4]: DPPH radical scavenging assay. The conditions noted are these: n = 3; for DPPH radical scavenging %: 12 h, dark. An outline of the steps:
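Test compound dissolved in 1:1 water:DMSO (v/v), then mixed with an equal volume of 0.6 mM DPPH in absolute ethanol, giving final 500, 250, 125, 100, 62.5 and 31.25 µg/mL. Kept 12 h at room temperature in complete darkness. Absorbance read at 517 nm. Inhibition % taken from control (A0) versus compound (A1) absorbance, IC50 then calculated. Mean ± SD, n = 3.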

The subject of series [5] is A549 cells. The series is described as follows: Combination studies with cisplatin. The class given is cell-based, human.
Series [6] deals with MMP-9 (Homo sapiens, UniProt P14780). The series is described as follows: In vitro MMP-9 inhibition assay. It is filed as biochemical. The method, boiled down: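 Commercial MMP-9 inhibitor assay kit, run per the manufacturer's instructions. Test compounds were assayed at 0.5 µM alongside the broad-spectrum hydroxamate MMP inhibitor NNGH as reference. For selectivity, MMP-2 inhibition was measured with a colorimetric MMP-2 inhibitor screening kit at the same 0.5 µM, also per the manufacturer's instructions.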

Where [7] appears, read: Homo sapiens, A549, 72 h, read-out: A549 IC50, MTT, 72 h.

Sequence of CaV3.2 (T-type) calcium channels (O95180 whole entry): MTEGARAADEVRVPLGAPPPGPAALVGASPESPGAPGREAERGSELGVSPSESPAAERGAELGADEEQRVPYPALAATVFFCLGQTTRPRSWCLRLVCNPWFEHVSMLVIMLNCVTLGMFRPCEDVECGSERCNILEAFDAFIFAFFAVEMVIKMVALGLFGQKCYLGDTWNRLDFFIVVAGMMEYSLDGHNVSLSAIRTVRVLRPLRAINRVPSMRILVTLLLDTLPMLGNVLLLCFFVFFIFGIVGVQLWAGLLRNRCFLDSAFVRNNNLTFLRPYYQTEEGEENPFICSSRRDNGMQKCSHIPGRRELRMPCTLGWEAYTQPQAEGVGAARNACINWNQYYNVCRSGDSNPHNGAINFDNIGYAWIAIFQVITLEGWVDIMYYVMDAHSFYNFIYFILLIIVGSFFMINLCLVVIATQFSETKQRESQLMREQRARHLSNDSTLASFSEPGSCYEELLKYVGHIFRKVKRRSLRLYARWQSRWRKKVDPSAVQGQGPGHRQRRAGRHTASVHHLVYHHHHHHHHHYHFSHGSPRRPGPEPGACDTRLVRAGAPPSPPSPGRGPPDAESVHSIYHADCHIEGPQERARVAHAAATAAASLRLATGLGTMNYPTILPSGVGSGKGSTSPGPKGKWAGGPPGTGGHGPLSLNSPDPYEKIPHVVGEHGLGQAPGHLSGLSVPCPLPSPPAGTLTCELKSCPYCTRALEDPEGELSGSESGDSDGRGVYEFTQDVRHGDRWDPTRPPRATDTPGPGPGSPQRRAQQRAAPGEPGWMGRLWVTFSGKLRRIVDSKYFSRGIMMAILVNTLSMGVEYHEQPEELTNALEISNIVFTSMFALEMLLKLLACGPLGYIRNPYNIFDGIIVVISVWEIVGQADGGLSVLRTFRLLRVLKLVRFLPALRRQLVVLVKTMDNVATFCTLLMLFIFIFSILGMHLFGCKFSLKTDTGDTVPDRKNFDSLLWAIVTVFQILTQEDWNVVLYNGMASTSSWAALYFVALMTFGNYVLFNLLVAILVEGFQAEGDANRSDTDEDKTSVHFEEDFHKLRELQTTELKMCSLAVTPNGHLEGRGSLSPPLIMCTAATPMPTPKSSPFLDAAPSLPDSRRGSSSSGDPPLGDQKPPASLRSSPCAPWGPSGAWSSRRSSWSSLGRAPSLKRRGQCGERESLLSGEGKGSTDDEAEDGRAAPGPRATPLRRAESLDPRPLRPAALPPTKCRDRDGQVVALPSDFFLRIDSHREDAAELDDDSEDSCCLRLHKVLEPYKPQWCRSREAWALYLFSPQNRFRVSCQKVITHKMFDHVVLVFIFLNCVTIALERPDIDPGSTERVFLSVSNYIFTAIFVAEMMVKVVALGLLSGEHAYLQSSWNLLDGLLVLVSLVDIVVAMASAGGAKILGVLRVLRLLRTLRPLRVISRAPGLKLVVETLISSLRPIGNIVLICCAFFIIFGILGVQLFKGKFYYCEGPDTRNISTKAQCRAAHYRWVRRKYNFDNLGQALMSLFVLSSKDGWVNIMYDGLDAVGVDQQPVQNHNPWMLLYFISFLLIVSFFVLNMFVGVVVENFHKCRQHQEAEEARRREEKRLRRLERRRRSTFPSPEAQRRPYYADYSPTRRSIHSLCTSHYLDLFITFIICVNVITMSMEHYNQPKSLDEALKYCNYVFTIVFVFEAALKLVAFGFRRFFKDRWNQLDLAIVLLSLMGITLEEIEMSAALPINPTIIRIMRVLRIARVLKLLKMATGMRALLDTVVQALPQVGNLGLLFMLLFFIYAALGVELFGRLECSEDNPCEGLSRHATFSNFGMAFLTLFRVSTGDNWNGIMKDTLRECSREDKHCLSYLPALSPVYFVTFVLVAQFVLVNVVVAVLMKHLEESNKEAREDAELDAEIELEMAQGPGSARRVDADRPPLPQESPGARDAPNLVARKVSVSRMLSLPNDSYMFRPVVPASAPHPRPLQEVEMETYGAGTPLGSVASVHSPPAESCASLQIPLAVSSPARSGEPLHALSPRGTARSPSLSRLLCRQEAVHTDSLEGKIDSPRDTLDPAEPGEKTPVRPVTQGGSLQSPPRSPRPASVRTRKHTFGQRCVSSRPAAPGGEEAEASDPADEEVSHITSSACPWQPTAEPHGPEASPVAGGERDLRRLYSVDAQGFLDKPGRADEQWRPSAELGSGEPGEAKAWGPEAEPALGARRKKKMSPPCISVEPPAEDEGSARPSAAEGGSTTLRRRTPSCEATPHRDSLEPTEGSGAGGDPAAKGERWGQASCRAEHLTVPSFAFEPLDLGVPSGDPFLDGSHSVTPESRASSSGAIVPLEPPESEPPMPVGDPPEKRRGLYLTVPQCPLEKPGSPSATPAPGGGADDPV
Sequence of MMP-9 (P14780 94-707): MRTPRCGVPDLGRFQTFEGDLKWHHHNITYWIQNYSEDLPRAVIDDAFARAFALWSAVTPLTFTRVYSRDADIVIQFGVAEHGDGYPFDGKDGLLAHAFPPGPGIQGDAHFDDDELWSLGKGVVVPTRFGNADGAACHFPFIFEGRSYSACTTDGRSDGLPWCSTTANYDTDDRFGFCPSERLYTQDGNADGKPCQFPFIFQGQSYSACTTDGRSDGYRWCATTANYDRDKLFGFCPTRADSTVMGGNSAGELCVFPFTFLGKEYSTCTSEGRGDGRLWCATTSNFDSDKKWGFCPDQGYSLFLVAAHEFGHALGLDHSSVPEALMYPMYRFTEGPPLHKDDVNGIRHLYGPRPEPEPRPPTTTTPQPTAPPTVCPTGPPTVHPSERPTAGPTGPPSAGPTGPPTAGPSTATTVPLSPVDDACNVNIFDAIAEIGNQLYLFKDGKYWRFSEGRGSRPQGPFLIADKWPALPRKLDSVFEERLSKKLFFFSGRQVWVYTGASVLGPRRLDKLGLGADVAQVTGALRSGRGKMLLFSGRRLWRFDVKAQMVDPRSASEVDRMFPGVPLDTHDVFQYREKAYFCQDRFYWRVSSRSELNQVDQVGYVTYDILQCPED

On to `N.N.[Cl][Pt][Cl]` [Cisplatin, reference compound], for which the half-inhibitory concentration (IC50) came to 586 ± 30 nM in series [1] (read-out: A549 IC50, MTT, 72 h) and 1330 ± 82 nM in series [2] (MTT, 72 h, Mean ± SD, n = 3).

As for `[N-]=[N+]=NCC(=O)Nc1nc(-c2ccccc2)cs1` [Compound 3, 2-Azido-N-(4-phenylthiazol-2-yl)acetamide], in series [1], the “fold more potent than cisplatin” value is approximately 8 fold. Also, the IC50 in series [1] (setting [7]) was 74.4 nM; in series [1] (read-out: A549 IC50, MTT, 72 h), 74 ± 4 nM; in series [2] (Homo sapiens, WI-38, 72 h), 1728 ± 3 nM. The “Wi-38 EC100 (effective safe concentration at 100% cell viability)” value in series [2] (MTT, 72 h, Mean ± SD, n = 3) was 429 nM and 429 ± 32 nM.

Consider `O=C(Cn1cc(CO)nn1)Nc1nc(-c2ccccc2)cs1` [Compound 4, 2-[4-(Hydroxymethyl)-1H-1,2,3-triazol-1-yl]-N-(4-phenylthiazol-2-yl)acetamide], for which the inhibition at 10 µM in series [3] is approximately 60%. Further, the IC50 is 268 ± 2 nM in series [1] (setting [7]) and 249 ± 2 nM in series [2] (Homo sapiens, WI-38, 72 h). Also, in series [2] (MTT, 72 h, Mean ± SD, n = 3), the “Wi-38 EC100 (effective safe concentration at 100% cell viability)” value came out at 58 ± 4 nM.

On to `O=Cc1cn(CC(=O)Nc2nc(-c3ccccc3)cs2)nn1` [Compound 5, 2–(4-Formyl-1H-1,2,3-triazol-1-yl)-N-(4-phenylthiazol-2-yl)acetamide], for which the inhibition at 10 µM in series [3] worked out at 20%. Moreover, the IC50 in series [1] (setting [7]) amounted to 112 nM; in series [2] (Homo sapiens, WI-38, 72 h), 243 ± 14 nM. Moreover, the “Wi-38 EC100 (effective safe concentration at 100% cell viability)” value in series [2] (MTT, 72 h, Mean ± SD, n = 3) is reported as 78 ± 4 nM.

On to `CC(=O)C=Cc1cn(CC(=O)Nc2nc(-c3ccccc3)cs2)nn1` [Compound 6a, 2-[4–(3-Oxobut-1-en-1-yl)-1H-1,2,3-triazol-1-yl]-N-(4-phenylthiazol-2-yl)acetamide], for which the IC50 in series [1] (setting [7]) was 82 ± 5 nM; in series [2] (Homo sapiens, WI-38, 72 h) it was 1920 ± 212 nM. The “Wi-38 EC100 (effective safe concentration at 100% cell viability)” value in series [2] (MTT, 72 h, Mean ± SD, n = 3) was 460 nM and 460 ± 110 nM.

Consider `O=C(Cn1cc(C=CC(=O)c2ccc(F)cc2)nn1)Nc1nc(-c2ccccc2)cs1` [Compound 6d, 2-{4-[3–(4-Fluorophenyl)-3-oxoprop-1-en-1-yl]-1H-1,2,3-triazol-1-yl}-N-(4-phenylthiazol-2-yl)acetamide], for which the “DPPH radical scavenging %” value amounted to 70.9 ± 6.6% in series [4] (250 µg/mL) and 85.4 ± 7.9% in series [4] (500 µg/mL). In addition, the “DPPH radical scavenging IC50” value in series [4] (Mean ± SD) is 146.9 ± 22.54 µg/mL. Besides, the inhibition at 10 µM in series [3] is approximately 60%. In series [5] (6d combined with cisplatin), the “lowering of combination IC50 compared to cisplatin as single agent” value is > 72.3% and > 72.32%. Also, in series [5] (6d with cisplatin at IC50 doses), the “dose reduction index (DRI) for cisplatin” value turned out to be 6.89 folds. In addition, the “combination index (CI)” value in series [5] (6d with cisplatin, CI < 1 synergistic) was 0.69 ± 0.05 and 0.69. Further, the “fold more potent than cisplatin” value in series [1] was found to be 27 fold. For the same compound, the IC50 in series [1] (setting [7]) is 21 ± 1 nM; in series [6], 90 ± 10 nM; in series [2] (Homo sapiens, WI-38, 72 h), 255 ± 3 nM. In addition, the “selectivity to MMP-9 over MMP-2 (SI)” value in series [6] (MMP-9 over MMP-2, 0.5 μM) is 2.4. Besides, the inhibition at 0.5 µM in series [6] (read-out: MMP-9 % Inhibition (0.5 μM)) is 96.2 ± 0.6%. Further, in series [6] (relative to NNGH), the “fold more active than NNGH (MMP-9 IC50)” value was approximately 4 fold. Moreover, the “Wi-38 EC100 (effective safe concentration at 100% cell viability)” value in series [2] (MTT, 72 h, Mean ± SD, n = 3) is recorded as 138 ± 9 nM.

Consider `Cc1ccc(C2=NNC(c3cn(CC(=O)Nc4nc(-c5ccccc5)cs4)nn3)C2)cc1` (stereo not shown) [Compound 7c, 2-{4-[3-(p-tolyl)-4,5-dihydro-1H-pyrazol-5-yl]-1H-1,2,3-triazol-1-yl}-N-(4-phenylthiazol-2-yl)acetamide], for which the IC50 in series [1] (setting [7]) was determined as 200 ± 6 nM; in series [2] (Homo sapiens, WI-38, 72 h) it was 230 ± 5 nM. For the same compound, the “SI (ratio of IC50 for healthy and cancer cells)” value in series [1] is 1.15. Further, in series [2] (MTT, 72 h, Mean ± SD, n = 3), the “Wi-38 EC100 (effective safe concentration at 100% cell viability)” value came out at 51 ± 7 nM.

Regarding `O=C(Cn1cc(C2CC(c3ccc(F)cc3)=NN2)nn1)Nc1nc(-c2ccccc2)cs1` (stereo not shown) [Compound 7d, 2-{4-[3–(4-Fluorophenyl)-4,5-dihydro-1H-pyrazol-5-yl]-1H-1,2,3-triazol-1-yl}-N-(4-phenylthiazol-2-yl)acetamide], the IC50 worked out at 425 ± 17 nM in series [1] (setting [7]) and 1300 ± 31 nM in series [2] (Homo sapiens, WI-38, 72 h). The “SI (ratio of IC50 for healthy and cancer cells)” value in series [1] is reported as 3.05. The “Wi-38 EC100 (effective safe concentration at 100% cell viability)” value in series [2] (MTT, 72 h, Mean ± SD, n = 3) is 108 ± 15 nM.

For the compound `O=C(C=Cc1cn(CC(=O)Nc2nc(-c3ccccc3)cs2)nn1)C=Cc1cn(CC(=O)Nc2nc(-c3ccccc3)cs2)nn1` [Compound 8, 2,2’-[(3-Oxopenta-1,4-diene-1,5-diyl)bis(1H-1,2,3-triazole-4,1-diyl)]bis(N-(4-phenylthiazol-2-yl)acetamide)], the IC50 in series [1] (setting [7]) is 116 ± 1 nM; in series [2] (Homo sapiens, WI-38, 72 h), 108 ± 3 nM. The “Wi-38 EC100 (effective safe concentration at 100% cell viability)” value in series [2] (MTT, 72 h, Mean ± SD, n = 3) came to 38 ± 2 nM.

On to `COc1ccc(S(=O)(=O)N(CC(=O)NO)CC(C)C)cc1` [NNGH, reference compound], for which the “MMP-9 % Inhibition (0.5 μM)” value in series [6] (0.5 μM, Mean ± SD, n = 2) is recorded as 56.8 ± 0.8%. Further, the IC50 in series [6] (read-out: MMP-9 IC50, Mean ± SD, n = 2) was found to be 350 ± 10 nM.
